Compounds with a hit are over-represented: about 3.1% of the library has one in this group of screens.
Apaf-1 inh: blocks human Apaf-1 apoptosome activity; O14727; reconstituted apoptosome caspase-3 activity, DEVD-Rh110 fluorescence; inhibition, % at 20 µM; 0.71% of 330,000 active; AID 489030; active = inhibition of at least 40% at 20 µM
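Material: cell-free apoptosome with Apaf-1, procaspase-3 and caspase-9; Buffer or medium: Hepes pH 7.5 with detergent and BSA; Reagent: cytochrome c trigger plus (Z-DEVD)2-Rh110 caspase-3 substrate; Times: compound with Apaf-1, dATP, procaspase-3 30 min, then 50 min reaction, room temperature; Technique: Rh110 fluorescence intensity.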
SENP7 inh: SENP7 protease inhibition | Q9BQF6 | recombinant SENP7, Z-RLRGG-aminoluciferin luminescence, 40 min | inhibition, % at 5 µM | 1.5% of 330,000 active | AID 434973;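 active = inhibition above about 50% at the single test dose, limit read from the data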
SENP6 inh: blocks the human protease SENP6; Q9GZR1; Recombinant SENP6 catalytic domain, aminoluciferin luminescence; inhibition, % at 10 µM; 1.8% of 330,000 active; AID 2599;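 active = inhibition above about 50% at the single tested dose, limit read from the data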
UBC13 inh: inhibitors of human UBC13 polyubiquitin chain formation. P61088. inhibition, % at 20 µM. 0.47% of 330,000 active. AID 485273. TR-FRET; in the data active = inhibition above about 45%, passing the limit was not always enough
SENP8 block-1: SENP8 protease inhibition | Q96LD8 | purified SENP8, Z-RLRGG-aminoluciferin cleavage, luminescence | inhibition, % at 10 µM | 1.2% of 330,000 active | AID 2540; in the data active = inhibition above about 50%
SENP8 block-2: inhibitors of human SENP8 protease; inhibition, % at 20 µM; recombinant SENP8, Nedd8 substrate fluorescence; 0.64% of 360,000 active; in the data active = inhibition mostly above about 40%, no sharp cut-off; inactive = mostly below about 27%
SENP8 confirm: human SENP8 inhibition, confirmed | shares compounds with SENP7 inh | Recombinant SENP8, Z-RLRGG-aminoluciferin luminescence, 60 min | inhibition, % at 12.5 µM | 40% of 6,200 active;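 active = mean inhibition across replicates above about 50%, limit read from the data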
SENP6 conf: confirmation of human SENP6 protease inhibitors | 58% of 6,200 active | recombinant SENP6, Z-RLRGG-aminoluciferin luminescence | shares compounds with SENP7 inh | AID 488915 | inhibition, % at 12.5 µM
SENP7 confirm: human SENP7 inhibition, confirmed; shares compounds with SENP7 inh; recombinant SENP7, Z-RLRGG-aminoluciferin luminescence, 40 min; inhibition, % at 12.5 µM; 69% of 6,200 active; AID 488917
Casp3 select: caspase-3 inhibition (SENP selectivity assay) | shares compounds with SENP7 inh | purified caspase-3, Z-DEVD-aminoluciferin luminescence, 60 min | inhibition, % at 12.5 µM | 60% of 6,200 active | AID 488918;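 active = mean inhibition above about 50%, limit read from the data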
Luc interf: counter-screen for SENP inhibitors: luminescence interference; shares compounds with SENP7 inh; Pre-incubated SENP8/Z-RLRGG-aminoluciferin, luciferase luminescence interference; inhibition, % at 12.5 µM; 39% of 6,200 active; AID 488919;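 active = mean inhibition above about 50% when retested at one dose, limit read from the data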
Of the large screens only hits and unclear results are named; the others gave an inactive call (follow-up assays come after a bar, where shown).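 The calls were made as follows, unless noted: active = mean inhibition above about 50% in the one-dose retest (limit read from the data); inactive = the rest.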

CSc1ncccc1C(=O)OCC(=O)c1cc(C)n(CC2CCCO2)c1C (stereo not drawn)	SENP7 inh 78, SENP6 inh 88, SENP8 block-1 83 | SENP8 confirm 92 | SENP6 conf 92 | SENP7 confirm 99 | Casp3 select 93 | Luc interf inactive
CSc1nc2ccc(NC(=O)c3ccccn3)cc2s1	SENP7 inh 93, SENP6 inh 78, SENP8 block-1 90 | SENP8 confirm 52 | SENP6 conf 86 | SENP7 confirm 98 | Casp3 select 93 | Luc interf inactive
NC(=O)CCC(NC(=O)OCc1ccccc1)C(=O)OCC(=O)c1ccccc1 (stereo not drawn)	none (no result: Apaf-1 inh, SENP7 inh, SENP6 inh, UBC13 inh, SENP8 block-1)
COc1ccc(C(=O)Nc2ccccc2C(=O)Nc2ccccc2C(=O)O)cc1	none
COc1ccc(N=Nc2c(C)[nH][nH]c2=O)cc1	SENP7 inh 64, SENP6 inh 69 | SENP8 confirm 50 | SENP6 conf 52 | SENP7 confirm 84 | Casp3 select 80 | Luc interf 53
O=C1NC(=Nc2ccccc2)S/C1=C/c1cccs1	SENP8 block-1 59 | SENP8 confirm inactive | SENP6 conf inactive | SENP7 confirm inactive | Casp3 select inactive | Luc interf inactive
O=C(COC(=O)c1ccccc1Nc1ccc(SC(F)F)cc1)NCc1ccco1	SENP6 inh 65 | SENP8 confirm inactive | SENP6 conf inactive | SENP7 confirm inactive | Casp3 select inactive | Luc interf inactive
C/C=C(\C)C(=O)NCCN1C2=NC[C@H](Cc3ccccc3)N2C[C@H]1Cc1ccc(O)cc1	none
COC(=O)c1ccccc1N/C=C/C(=O)c1ccc(Br)cc1	SENP7 inh 53, SENP6 inh 66 | SENP8 confirm inactive | SENP6 conf inactive | SENP7 confirm inactive | Casp3 select inactive | Luc interf inactive
Cc1ccc(NC(=O)N2CCc3ccccc32)cc1C	SENP7 inh 92, SENP6 inh 90, SENP8 block-1 82 | SENP8 confirm 91 | SENP6 conf 91 | SENP7 confirm 99 | Casp3 select 88 | Luc interf 81
O=C(O)c1ccc(C(=O)Nc2cccc3ccccc23)c(C(=O)O)c1	SENP7 inh 57, SENP6 inh 67 | SENP8 confirm inactive | SENP6 conf inactive | SENP7 confirm inactive | Casp3 select inactive | Luc interf inactive
Cc1ccc2c(CC(=O)N3CCc4ccccc43)coc2c1	SENP7 inh 82, SENP6 inh 81, SENP8 block-1 66 | SENP8 confirm inactive | SENP6 conf inactive | SENP7 confirm 60 | Casp3 select 70 | Luc interf inactive
Cc1oc(-c2ccccc2)nc1C(=O)OCC(=O)NC(=O)NCC(C)C	SENP7 inh 64.5 | SENP8 confirm inactive | SENP6 conf inactive | SENP7 confirm inactive | Casp3 select inactive | Luc interf inactive
CN(C)S(=O)(=O)c1ccc2nc(NC(=O)c3cccs3)sc2c1	SENP7 inh 55, SENP6 inh 73 | SENP8 confirm 77 | SENP6 conf 74 | SENP7 confirm 90 | Casp3 select 72 | Luc interf 76
Cc1nc(NC(=O)/C=C/c2ccc(Cl)cc2Cl)sc1C(=O)N(C)C	none
CSc1ncnc2c1ncn2CCCN1CCN(Cc2cccc3ccccc23)CC1	none (no result: Apaf-1 inh, SENP7 inh, SENP6 inh, UBC13 inh, SENP8 block-1)
CSCCC(NS(=O)(=O)c1ccccc1F)C(=O)NNC(=O)c1csc(N2CCOCC2)n1 (stereo not drawn)	none
Cc1ccc(C(=O)/C=C\NCc2ccccc2)cc1	none
COc1ccc(CCNC(=O)c2ccc(CSc3ccc(Cl)cc3)o2)cc1OC	none (no result: Apaf-1 inh, SENP7 inh, SENP6 inh, UBC13 inh, SENP8 block-1)
CCOC(=O)N1CCN(C(=O)c2[nH]c(C(F)(F)F)nc2-c2ccccc2)CC1	none (no result: Apaf-1 inh, SENP7 inh, SENP6 inh, UBC13 inh, SENP8 block-1)
CCOc1ccc(-c2nc3ccccc3c(=O)o2)cc1	SENP7 inh 73 | SENP8 confirm inactive | SENP6 conf inactive | SENP7 confirm inactive | Casp3 select inactive | Luc interf inactive
C#CCOCCOCCOCCNc1nc(N2CCOCC2)nc(N2CCN(C(=O)[C@H](Cc3cc4ccccc4[nH]3)n3cc([C@@H](N)CC(C)C)nn3)CC2)n1	none
Oc1ccccc1/C=N/Nc1cccc2cccnc12	SENP7 inh 88, SENP6 inh 92, SENP8 block-1 87 | SENP8 confirm 92 | SENP6 conf 96 | SENP7 confirm 101 | Casp3 select 80 | Luc interf inactive
COC(=O)c1sccc1N/N=C/c1cccc(OC)c1O	SENP7 inh 99, SENP6 inh 94, SENP8 block-1 92 | SENP8 confirm inactive | SENP6 conf 78 | SENP7 confirm 87 | Casp3 select 70 | Luc interf inactive
Clc1nc2ccccc2cc1-c1nnn(-c2ccccc2)n1	none
CCCCCc1ccc(-c2ccc(/C=C/C(=O)O)cc2)nc1	SENP6 inh 76 | SENP8 confirm 76 | SENP6 conf 68 | SENP7 confirm 88 | Casp3 select inactive | Luc interf inactive
O=C(Nc1ccccn1)c1ccc(C(=O)Nc2ccccn2)cc1	none
CCOC(=O)C1=CCC(c2ccccc2C)N(S(=O)(=O)c2ccc(C)cc2)C1 (stereo not drawn)	none (no result: Apaf-1 inh, SENP7 inh, SENP6 inh, UBC13 inh, SENP8 block-1)
O=C(O)Cc1ccc2sc(-c3ccccc3)nc2c1	SENP7 inh 91, SENP6 inh 99, SENP8 block-1 93 | SENP8 confirm 96 | SENP6 conf 97 | SENP7 confirm 101 | Casp3 select 97 | Luc interf 96
CCn1c(/C=C/c2ccccc2)nc2ccccc21	SENP7 inh 92, SENP6 inh 97, SENP8 block-1 85 | SENP8 confirm 94 | SENP6 conf 94 | SENP7 confirm 101 | Casp3 select 94 | Luc interf 95
CC(=O)Oc1ccc(-c2csc(Nc3cccc(C)n3)n2)cc1	SENP7 inh 87.1, SENP6 inh 72.8, SENP8 block-1 87.1 | SENP8 confirm inactive | SENP6 conf inactive | SENP7 confirm 55.3 | Casp3 select 70.2 | Luc interf inactive
c1ccc(-c2nc(-c3nccc4ccccc34)oc2-c2ccccc2)cc1	SENP7 inh 85, SENP6 inh 86, SENP8 block-1 64 | SENP8 confirm inactive | SENP6 conf inactive | SENP7 confirm 61 | Casp3 select 76 | Luc interf 65
CCOC(=O)C1(C)CCCN(C(=O)c2c(F)cccc2F)C1 (stereo not drawn)	none (no result: Apaf-1 inh, SENP7 inh, SENP6 inh, UBC13 inh, SENP8 block-1)
Cc1[nH][nH]c(=O)c1C(c1ccc(O)c(Br)c1)c1c(C)[nH][nH]c1=O	none
CN(C)CCCOc1ccc2c(c1)Sc1ccccc1CC2=O	none

From PubChem BioAssay
